From PMC9826239 (Angewandte Chemie (International Ed. in English), 2022)
Residues, ends and D or L forms follow the SMILES beside them. *: point of attachment. X1 = [N-]=[N+]=NCCOCCOCCOCCOCC(=O)*

Tests used:
E-selectin = target: T1, E-selectin (Homo sapiens, UniProt P16581); test: SPR direct binding to E-selectin-functionalized sensor chip
T1 sequence (P16581 22-610): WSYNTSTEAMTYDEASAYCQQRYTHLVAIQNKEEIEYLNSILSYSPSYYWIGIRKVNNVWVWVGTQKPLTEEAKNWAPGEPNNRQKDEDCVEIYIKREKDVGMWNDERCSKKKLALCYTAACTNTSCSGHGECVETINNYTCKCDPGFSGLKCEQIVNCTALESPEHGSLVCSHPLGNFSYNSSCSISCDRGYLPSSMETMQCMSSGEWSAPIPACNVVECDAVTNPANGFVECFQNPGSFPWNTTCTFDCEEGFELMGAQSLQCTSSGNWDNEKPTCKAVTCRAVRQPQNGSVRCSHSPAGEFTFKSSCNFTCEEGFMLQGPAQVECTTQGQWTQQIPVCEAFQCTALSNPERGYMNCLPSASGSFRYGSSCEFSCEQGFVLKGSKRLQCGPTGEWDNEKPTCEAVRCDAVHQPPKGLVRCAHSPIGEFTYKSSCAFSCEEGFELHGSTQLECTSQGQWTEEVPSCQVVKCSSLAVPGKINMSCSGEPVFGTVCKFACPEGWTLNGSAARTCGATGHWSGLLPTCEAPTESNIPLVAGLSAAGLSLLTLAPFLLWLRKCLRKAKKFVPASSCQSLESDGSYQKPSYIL

[1] = Water solubility of peptides; type: physicochemical; details: after HPLC purification; qualitative
[2] = test system: E-selectin on HUVEC cells; type: cell-based, human; details: 10 μM in HKR pH 7.4, 30 min; 10 ng/mL TNFα for 12 h; heparin/HKR washes
In short: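 Human umbilical vein endothelial cells (HUVEC) were cultured as two parallel sets, with or without TNFα, to induce E‑selectin overexpression. Both sets were incubated for 30 min with 10 μM rhodamine‑labelled peptide/[60]fullerene conjugate (binding peptide or non‑binding control sequence). Cells were then washed thoroughly with heparin and HKR buffer and imaged by live‑cell confocal microscopy.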

Molecule | Kd (E-selectin) | water solubility [1] | also measured
CC[C@H](C)[C@H](N)C(=O)N[C@@H](CCC(=O)O)C(=O)N[C@@H](CC(C)C)C(=O)N[C@@H](CC(C)C)C(=O)N[C@@H](CCC(N)=O)C(=O)N[C@@H](C)C(=O)N[C@@H](CCCNC(=N)N)C(=O)N[C@@H](CCCCNC(=O)COCCOCCOCCOCCN=[N+]=[N-])C(N)=O [P1, IELLQARK‐(PEG)4‐N3] (H-IELLQARK(X1)-NH2) | 51.6 µM | excellent purity and water solubility | –
CC[C@H](C)[C@H](NC(=O)COCCOCCOCCOCCN=[N+]=[N-])C(=O)N[C@@H](CCC(=O)O)C(=O)N[C@@H](CC(C)C)C(=O)N[C@@H](CC(C)C)C(=O)N[C@@H](CCC(N)=O)C(=O)N[C@@H](C)C(=O)N[C@@H](CCCNC(=N)N)C(N)=O [P2, N3‐(PEG)4‐IELLQAR] (X1-IELLQAR-NH2) | 2950 µM | excellent purity and water solubility | –
C60-(IELLQARK)12 [F1] | – | – | dissociation behaviour in SPR sensorgrams (E-selectin; (12.5-0.78) μM, t>240 s, initial fast then extremely slow dissociation phase): two‐phase dissociation process; affinity increase relative to its monomeric counterpart (E-selectin; F1 vs monomeric peptide, E-selectin SPR): up to 3 orders of magnitude; affinity enhancement (β) factor (E-selectin; multivalent effect of F1, twelve peptide units, SI section 6.5, eq. 3): 71
C60-(ISELRSE)12 [FC] | – | – | cell fluorescence, TNFα-treated HUVEC cells, confocal microscopy [2]: residual fluorescence
